For data set [1], the system named is Rattus norvegicus. Nature of the data set: Toxicity in 6-OHDA induced parkinsonian motor deficit Sprague-Dawley rat model assessed as induction of overacting rearing behavior at 20 mg/kg, ip. The data set is classed as organism-based. The conditions noted are these: in vivo.
The species entered for data set [2] is Rattus norvegicus. As to the kind of experiment: Protection against 6-OHDA induced parkinsonian motor deficit in Sprague-Dawley rat after 28 days post surgery. The data set is classed as functional.
Data set [3] has as its system Rattus norvegicus. Nature of the data set: Toxicity in 6-OHDA induced parkinsonian motor deficit Sprague-Dawley rat model assessed as induction of dyskinesia at 20 mg/kg, ip. It is filed as organism-based. Particulars: in vivo.
Data set [4] in a line: Plasma clearance in Sprague-Dawley rat at 1 mg/kg, iv administered as single dose by LC-MS/MS analysis. It is filed as ADME, organism-based. A digest of the protocol:
(§1)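 Single iv dose, 1 mg/kg in rat or 2 mg/kg in mouse; plasma PK parameters derived; brain/plasma ratio taken at 1 h postdose (rat) or 30 min postdose (mouse). Mean of 3 rats; 2 mice for mouse Cmax and brain/plasma.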

Data set [5] concerns Brain. Nature of the data set: AUC (0 to infinity) in Sprague-Dawley rat brain at 10 mg/kg, po administered as single dose by LC-MS/MS analysis. Also on record: dose 10 mg/kg, time infinity, route oral. It is filed as ADME, organism-based. The conditions noted are these: in vivo. In a few lines: (§2)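 Rats given a single oral dose of 10 mg/kg. Brain concentrations were measured at 30, 60 and 90 min postdose, and brain AUC0–inf was determined. Values are the mean of three rats. Lower limit of quantification was 1 ng/mL.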

The target in data set [6] is T1, Metabotropic glutamate receptor 4 (Homo sapiens, UniProt Q14833). Nature of the data set: Positive allosteric modulation of recombinant human mGlu4 receptor expressed in HEK293 cells co-expressing chimeric Gi/Gq assessed as increase in EC20 glutamate-induced calcium flux at 15 uM preincubated for 10 mins followed by glutamate addition measured for 3 mins by Fluo4-AM dye based fluorescence assay relative to control. It is filed as functional, cell-based. A general note: Calcium flux is commonly read through the fluorescence of an indicator in the cells.

Data set [7] in a line: Volume of distribution in Sprague-Dawley rat at 1 mg/kg, iv administered as single dose by LC-MS/MS analysis. The conditions noted are these: in vivo. The data set is classed as ADME, organism-based. A digest of the protocol: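 Single intravenous dose: rats 1 mg/kg, mice 2 mg/kg. Plasma concentration–time data yielded Cmax, t1/2, AUC0−∞, plasma clearance and volume of distribution. Values are mean ±SEM of 3 animals.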

The nature of data set [8]: Tmax in Sprague-Dawley rat plasma at 10 mg/kg, po administered as single dose by LC-MS/MS analysis. The data set is classed as ADME, organism-based. In a few lines: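 Single-dose plasma PK after ip (10 or 30 mg/kg) or oral (10 mg/kg) dosing in rats, and oral 10 mg/kg dosing in mice. […] Values are mean ±SEM of 3 rats or 2 mice.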
The species entered for data set [9] is Homo sapiens. As to the kind of experiment: Selectivity ratio of compound effect for positive allosteric modulation of recombinant human mGlu4 receptor to compound effect for agonist activity at human mGlu7 receptor.
The nature of data set [10]: Activity at COMT (unknown origin) up to 10 uM. The data set is classed as ADME. The conditions noted are these: human.
Data set [11] in a line: AUC (0 to infinity) in Sprague-Dawley rat plasma at 10 mg/kg, po administered as single dose by LC-MS/MS analysis. Also on record: dose 10 mg/kg, time infinity, route oral. The data set is classed as ADME, organism-based. A digest of the protocol:
(§3)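 Rats given a single oral dose of 10 mg/kg. The first plasma sample was taken at 15 min, and sampling continued to 24 h postdose. Brain was sampled at 30 min. Values are the mean (±SEM) of 3 rats.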

Data set [12] deals with Metabotropic glutamate receptor 4 (Rattus norvegicus, UniProt P31423). Nature of the data set: Positive allosteric modulation of rat mGlu4 receptor expressed in HEK293 cells co-expressing Gi/Gq assessed as increase in glutamate-induced calcium flux preincubated for 10 mins followed by glutamate addition measured for 3 mins by Fluo4-AM dye based fluorescence assay. The data set is classed as functional, cell-based.

Data set [13] in a line: Ratio of drug level in Sprague-Dawley rat brain to plasma at 1 mg/kg, iv after 1 hr post dose administered as single dose by LC-MS/MS analysis. The data set is classed as ADME, organism-based. Particulars: read-out: BPR. A digest of the protocol:
as §1

In data set [14] the target is T1, Metabotropic glutamate receptor 4. Nature of the data set: Positive allosteric modulation of recombinant human mGlu4 receptor expressed in HEK293 cells co-expressing Gi/Gq assessed as increase in glutamate-induced calcium flux preincubated for 10 mins followed by glutamate addition measured for 3 mins by Fluo4-AM dye based fluorescence assay. The data set is classed as functional, cell-based. The conditions noted are these: read-out: EC50.

Data set [15] is filed under the species Rattus norvegicus. Nature of the data set: Activity at kainate glutamate receptor in rat cerebral cortex at 10 uM. A digest of the protocol:
(§4)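 Inhibition of orthosteric ligand binding to NMDA, AMPA and kainate receptors on rat cerebral cortex membranes, tested up to 10 μM.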

Data set [16] is described as follows: Drug uptake in Sprague-Dawley rat brain at 10 mg/kg, po after 30 mins post dose administered as single dose by LC-MS/MS analysis. It is filed as ADME, organism-based. The conditions noted are these: read-out: Drug uptake. In a few lines:
as §3

Data set [17] is filed under the species Homo sapiens. As to the kind of experiment: Selectivity ratio of compound effect for positive allosteric modulation of recombinant human mGlu4 receptor to compound effect for activity at human mGlu6 receptor.
Data set [18] in a line: Half life in Sprague-Dawley rat at 1 mg/kg, iv administered as single dose by LC-MS/MS analysis. It is filed as ADME, organism-based. Particulars: in vivo. In a few lines:
as §1

Data set [19] is described as follows: Ratio of drug level in Sprague-Dawley rat brain to plasma at 25 mg/kg, po administered as single dose by LC-MS/MS analysis. It is filed as ADME, organism-based. Particulars: read-out: BPR. In a few lines: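 Sprague−Dawley rats dosed orally at 25 mg/kg in water; plasma and brain concentrations followed over time to derive brain/plasma ratio.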
Data set [20] is described as follows: Drug uptake in Sprague-Dawley rat brain at 10 mg/kg, po after 60 mins post dose administered as single dose by LC-MS/MS analysis. It is filed as ADME, organism-based. The conditions noted are these: read-out: Drug uptake. In a few lines: as §2
Data set [21] concerns the target T1, Metabotropic glutamate receptor 4. As to the kind of experiment: Positive allosteric modulation of recombinant human mGlu4 receptor expressed in HEK293 cells co-expressing chimeric Gi/Gq protein assessed as fold shift of glutamate potency at 3 uM after 10 mins by Fluo4-AM dye based fluorescence assay relative to control.
Data set [22] can be described thus: Ratio of AUC (0 to infinity) in Sprague-Dawley rat brain to plasma at 10 mg/kg, po administered as single dose by LC-MS/MS analysis. It is filed as ADME, organism-based. Particulars: read-out: Ratio AUC.
Data set [23] is described as follows: Cmax in Sprague-Dawley rat at 1 mg/kg, iv administered as single dose by LC-MS/MS analysis. It is filed as ADME, organism-based. Also on record: dose 1 mg/kg, route intravenous. Particulars: in vivo.
The nature of data set [24]: AUC (0 to infinity) in Sprague-Dawley rat at 1 mg/kg, iv administered as single dose by LC-MS/MS analysis. The data set is classed as ADME, organism-based. Also on record: dose 1 mg/kg, route intravenous, time infinity. The conditions noted are these: in vivo.
Data set [25] concerns the target T1, Metabotropic glutamate receptor 4. Nature of the data set: Positive allosteric modulation of recombinant human mGlu4 receptor expressed in HEK293 cells co-expressing chimeric G protein assessed as increase in EC20 glutamate-induced […]. The data set is classed as functional, cell-based. (Cyclic AMP is a second messenger, typically raised through Gs and lowered through Gi signalling.)

The nature of data set [26]: Drug uptake in Sprague-Dawley rat brain at 10 mg/kg, po after 90 mins post dose administered as single dose by LC-MS/MS analysis. It is filed as ADME, organism-based. The conditions noted are these: read-out: Drug uptake. In a few lines: as §2
The species entered for data set [27] is Rattus norvegicus. As to the kind of experiment: Activity at AMPA glutamate receptor in rat cerebral cortex at 10 uM. A digest of the protocol:
as §4

The species entered for data set [28] is Rattus norvegicus. Nature of the data set: Activity at NMDA glutamate receptor in rat cerebral cortex at 10 uM. A digest of the protocol: as §4
The species entered for data set [29] is Homo sapiens. Nature of the data set: Selectivity ratio of compound effect for positive allosteric modulation of recombinant human mGlu4 receptor to compound effect for agonist activity at human mGlu8 receptor.
Data set [30] addresses Amine oxidase [flavin-containing] A (Homo sapiens, UniProt P21397). Nature of the data set: Activity at MAO-A (unknown origin) up to 10 uM. The data set is classed as ADME.
The target in data set [31] is Amine oxidase [flavin-containing] B (Homo sapiens, UniProt P27338). Nature of the data set: Activity at MAO-B (unknown origin) up to 10 uM. It is filed as ADME.
In data set [32] the target is T1, Metabotropic glutamate receptor 4. As to the kind of experiment: Positive allosteric modulation of recombinant human mGlu4 receptor expressed in HEK293 cells co-expressing chimeric G protein assessed as increase in glutamate-induced calcium flux after 10 mins by Fluo4-AM dye based fluorescence assay. It is filed as functional, cell-based.
Data set [33] is described as follows: Cmax in Sprague-Dawley rat plasma at 10 mg/kg, po administered as single dose by LC-MS/MS analysis. Also on record: dose 10 mg/kg, route oral. It is filed as ADME, organism-based. In a few lines: as §3

Active and inactive are the calls of the source. The calls are words filed in the database; no cut-off is given here. Where only a bound is given, the exact number is not on record here.

As usually defined, the clearance is a measure of how efficiently the substance is removed, as volume per time. A low value points to a low capacity for elimination. As a reminder, the Emax is the size of the effect at its maximum, as opposed to the concentration needed. In general, Vd refers to a proportionality between amount in the body and measured concentration, not a real space. A low value points to confinement near the circulation. One may read the Tmax as the time at which the peak concentration occurs. The term AUC(0-inf) denotes the area under the concentration-time curve extrapolated to infinity. High values mean more exposure, low ones less exposure. Broadly, the EC50 is the concentration at which the effect is half-maximal. As usually defined, the half-life is the time in which the quantity being followed falls by half. Low readings indicate fast loss, high ones slow loss. In general, Cmax refers to the maximum level reached in the sampled fluid or tissue.

T1 sequence (Q14833 whole entry): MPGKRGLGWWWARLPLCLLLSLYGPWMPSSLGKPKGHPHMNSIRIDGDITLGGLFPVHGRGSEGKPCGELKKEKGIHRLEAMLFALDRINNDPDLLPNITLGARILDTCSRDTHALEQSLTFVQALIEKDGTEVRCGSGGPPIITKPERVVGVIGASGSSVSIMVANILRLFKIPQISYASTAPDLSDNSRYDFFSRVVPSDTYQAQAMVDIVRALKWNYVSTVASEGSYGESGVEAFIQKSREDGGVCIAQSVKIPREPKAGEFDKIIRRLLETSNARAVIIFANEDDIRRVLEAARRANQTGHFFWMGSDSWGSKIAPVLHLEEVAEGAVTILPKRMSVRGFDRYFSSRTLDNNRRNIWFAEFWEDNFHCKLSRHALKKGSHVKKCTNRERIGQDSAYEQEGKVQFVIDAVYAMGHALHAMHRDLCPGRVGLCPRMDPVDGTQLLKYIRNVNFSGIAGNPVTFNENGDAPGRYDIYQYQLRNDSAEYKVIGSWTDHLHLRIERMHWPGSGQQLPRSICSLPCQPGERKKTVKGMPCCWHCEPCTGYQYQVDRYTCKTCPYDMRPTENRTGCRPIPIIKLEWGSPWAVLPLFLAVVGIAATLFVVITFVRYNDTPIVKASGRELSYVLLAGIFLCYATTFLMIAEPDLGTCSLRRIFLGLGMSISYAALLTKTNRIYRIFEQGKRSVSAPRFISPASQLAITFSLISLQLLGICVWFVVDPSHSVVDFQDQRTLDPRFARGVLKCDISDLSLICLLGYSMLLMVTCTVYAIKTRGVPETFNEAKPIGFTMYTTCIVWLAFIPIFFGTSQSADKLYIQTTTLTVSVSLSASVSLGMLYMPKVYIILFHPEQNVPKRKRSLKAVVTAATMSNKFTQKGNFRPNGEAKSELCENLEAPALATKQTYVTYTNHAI
Amine oxidase [flavin-containing] B, sequence (P27338 whole entry): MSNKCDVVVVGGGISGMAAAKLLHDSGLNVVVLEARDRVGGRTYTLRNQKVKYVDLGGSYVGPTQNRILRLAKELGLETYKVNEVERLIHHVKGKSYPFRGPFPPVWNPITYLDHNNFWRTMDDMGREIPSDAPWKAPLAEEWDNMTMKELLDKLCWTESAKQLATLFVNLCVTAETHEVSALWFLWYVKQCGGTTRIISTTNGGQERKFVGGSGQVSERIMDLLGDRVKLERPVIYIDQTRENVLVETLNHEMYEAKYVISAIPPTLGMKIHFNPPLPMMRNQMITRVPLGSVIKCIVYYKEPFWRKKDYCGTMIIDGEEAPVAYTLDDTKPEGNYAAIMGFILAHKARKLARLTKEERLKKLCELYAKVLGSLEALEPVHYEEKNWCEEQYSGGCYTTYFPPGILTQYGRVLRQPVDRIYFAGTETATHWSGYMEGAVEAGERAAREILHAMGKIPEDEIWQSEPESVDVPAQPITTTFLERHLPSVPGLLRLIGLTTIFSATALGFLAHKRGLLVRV
Amine oxidase [flavin-containing] A, sequence (P21397 whole entry): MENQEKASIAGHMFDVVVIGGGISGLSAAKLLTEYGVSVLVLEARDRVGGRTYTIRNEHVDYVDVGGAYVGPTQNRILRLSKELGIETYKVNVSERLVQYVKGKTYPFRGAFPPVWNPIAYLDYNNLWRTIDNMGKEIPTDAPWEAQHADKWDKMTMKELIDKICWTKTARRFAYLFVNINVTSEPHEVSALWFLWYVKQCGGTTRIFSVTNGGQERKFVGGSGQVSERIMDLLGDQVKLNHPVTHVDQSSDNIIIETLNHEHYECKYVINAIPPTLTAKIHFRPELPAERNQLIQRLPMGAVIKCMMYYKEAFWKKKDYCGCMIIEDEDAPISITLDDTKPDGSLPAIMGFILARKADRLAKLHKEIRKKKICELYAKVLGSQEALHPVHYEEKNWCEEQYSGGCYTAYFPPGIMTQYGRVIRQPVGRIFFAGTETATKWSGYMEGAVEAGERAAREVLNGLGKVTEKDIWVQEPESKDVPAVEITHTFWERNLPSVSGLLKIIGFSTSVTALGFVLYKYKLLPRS
Metabotropic glutamate receptor 4 (Rattus norvegicus, UniProt P31423), sequence (P31423 whole entry): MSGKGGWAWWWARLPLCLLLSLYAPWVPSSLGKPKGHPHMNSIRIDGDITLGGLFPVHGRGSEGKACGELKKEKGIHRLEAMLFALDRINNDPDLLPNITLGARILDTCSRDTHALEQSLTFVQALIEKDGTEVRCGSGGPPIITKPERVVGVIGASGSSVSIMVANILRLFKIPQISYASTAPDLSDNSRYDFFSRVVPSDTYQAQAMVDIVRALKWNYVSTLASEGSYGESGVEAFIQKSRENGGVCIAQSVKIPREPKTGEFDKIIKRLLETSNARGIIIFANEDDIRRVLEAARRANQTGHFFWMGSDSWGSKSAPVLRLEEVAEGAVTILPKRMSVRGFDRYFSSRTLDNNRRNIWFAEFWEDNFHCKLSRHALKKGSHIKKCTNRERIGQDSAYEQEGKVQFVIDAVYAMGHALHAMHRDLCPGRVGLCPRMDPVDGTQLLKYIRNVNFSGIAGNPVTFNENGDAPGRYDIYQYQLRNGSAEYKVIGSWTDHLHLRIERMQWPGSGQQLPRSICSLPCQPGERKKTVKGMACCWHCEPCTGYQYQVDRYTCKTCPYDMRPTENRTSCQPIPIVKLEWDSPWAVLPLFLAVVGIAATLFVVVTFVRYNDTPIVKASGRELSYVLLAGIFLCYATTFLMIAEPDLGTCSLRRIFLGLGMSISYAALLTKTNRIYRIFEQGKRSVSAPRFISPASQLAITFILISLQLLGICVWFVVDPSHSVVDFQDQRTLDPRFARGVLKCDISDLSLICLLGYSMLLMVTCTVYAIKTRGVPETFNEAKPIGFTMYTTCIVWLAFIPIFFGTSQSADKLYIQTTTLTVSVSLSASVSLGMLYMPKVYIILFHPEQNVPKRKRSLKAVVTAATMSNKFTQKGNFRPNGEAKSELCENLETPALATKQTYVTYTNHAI

For the compound `N[C@@H](Cc1ccc(O)c(O)c1)C(=O)O` [LEVODOPA], the Activity entry is “Toxic” in data set [1], “Dose-dependent effect” in data set [2] and “Non-Toxic” in [3].

As for `O/N=c1\cc(-c2cc3sccc3cn2)oc2ccc(CCCN3CCOCC3)cc12` [FOLIGLURAX], the clearance in data set [4] is 6.24 L/h/kg. Also, the AUC in data set [5] was 2713 ng·h/g. Moreover, the Emax is 32% in data set [6] and 70% in data set [25]. In [7], this compound gave a Vd of 8.02 L/kg. In data set [8], the Tmax worked out at 1.17 h. For the same compound, the values for the Selectivity ratio in data set [9], in data set [17] and in data set [29] were 110, 15 and 50, respectively. In addition, the Activity result in [10], in [30] and in data set [31] was “Not Active” throughout. Also, the figures for the area under the curve AUC(0-inf) in data set [11] and in [24] were 0.432 µg·h/mL and 0.163 µg·h/mL, respectively. The EC50 in [12] turned out to be 0.047 µM; in data set [14], 0.079 µM; in data set [32] it was 0.079 µM. Further, in data set [13], the Kp at 1 h came to 8.4. Besides, the outcome in data set [15], in data set [27] and in [28] was inactive. In [16], the concentration at 0.5 h stood at 458 ng/g. Besides, the half-life in data set [18] is 0.9 h. Further, the Kp in data set [19] was no more than 13.5; in [22], 6.6. Besides, the concentration at 1 h in data set [20] stood at 785 ng/g. Also, the fold change (FC) in data set [21] amounted to 10. In addition, the Cmax in [23] was determined as 0.325 µg/mL; in [33], 0.094 µg/mL. Also, in data set [26], the concentration at 1.5 h is 818 ng/g.

The values above are taken from ChEMBL document CHEMBL4017520, “Discovery, Structure-Activity Relationship, and Antiparkinsonian Effect of a Potent and Brain-Penetrant Chemical Series of Positive Allosteric Modulators of Metabotropic Glutamate Receptor 4” (J Med Chem, 2017).
